SENP1 inh: human SENP1 catalytic domain inhibitors, primary screen, biochemical, FRET, uHTS; 360,000 tested, 0.21% active; inhibition, % at 10 µM; Sentrin-specific protease 1 (Homo sapiens), Q9P0U3; recombinant SENP1 catalytic domain, CyPet-SUMO1-YPet FRET cleavage; AID 624204, 2012;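 active = inhibition at least 30% at 10 µM, raw YFP signal under a set limit, fluorescence ratio 0.5 to 1.5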;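 also: 0% = enzyme with DMSO and 100% = no enzyme wells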
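Assay system – human recombinant His6-tagged SENP1 catalytic domain enzyme · Input – SENP1 enzyme, 20 pM final · Buffer or medium – Tris pH 8 buffer plus EDTA, NaCl, BME, BSA, NP40, catalase · Schedule – 50 min reaction at room temperature · Technique – FRET read of cyan and yellow fluorescence · Control set – no-enzyme wells low, DMSO-plus-enzyme wells high control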
SENP8 block-1: human SENP8 protease inhibitors, primary screen, biochemical, fluorescence, Nedd8 protein substrate, uHTS; Sentrin-specific protease 8 (Homo sapiens), Q96LD8; recombinant SENP8; inhibition, % at 20 µM; 360,000 tested, 0.64% active; in the data active = inhibition mostly above about 40%, no sharp cut-off; inactive = mostly below about 27%
Target sequence (Q96LD8 whole entry, looked up): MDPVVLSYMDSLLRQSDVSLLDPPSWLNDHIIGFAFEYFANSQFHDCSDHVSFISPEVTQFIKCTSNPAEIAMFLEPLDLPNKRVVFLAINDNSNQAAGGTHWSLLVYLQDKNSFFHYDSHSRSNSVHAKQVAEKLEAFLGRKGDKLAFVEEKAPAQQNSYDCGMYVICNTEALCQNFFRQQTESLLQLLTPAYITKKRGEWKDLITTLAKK
SENP7 block: SENP7 protease inhibitors, primary screen, biochemical, luminescence, uHTS | Sentrin-specific protease 7 (Homo sapiens), Q9BQF6 | recombinant SENP7, Z-RLRGG-aminoluciferin luminescence, 40 min | inhibition, % at 5 µM | 330,000 tested, 1.5% active | AID 434973, 2010;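 active = inhibition above about 50% at the single test dose, limit read from the data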;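 also: plate controls were DMSO with enzyme for no effect and no enzyme buffer wells for full effect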
Target sequence (Q9BQF6 706-1050 limits assumed): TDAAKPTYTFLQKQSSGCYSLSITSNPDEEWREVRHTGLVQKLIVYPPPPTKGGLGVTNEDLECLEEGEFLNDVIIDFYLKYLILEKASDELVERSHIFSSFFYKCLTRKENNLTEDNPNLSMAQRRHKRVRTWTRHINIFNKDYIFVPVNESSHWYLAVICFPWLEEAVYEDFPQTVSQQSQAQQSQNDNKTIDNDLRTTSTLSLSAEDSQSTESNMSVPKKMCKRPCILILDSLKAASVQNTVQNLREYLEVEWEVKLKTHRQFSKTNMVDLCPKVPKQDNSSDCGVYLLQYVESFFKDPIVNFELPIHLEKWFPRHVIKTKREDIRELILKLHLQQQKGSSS
SENP8 block-2: SENP8 protease inhibitors, primary screen, biochemical, luminescence | purified SENP8, Z-RLRGG-aminoluciferin cleavage | inhibition, % at 10 µM | 330,000 tested, 1.2% active | AID 2540, 2010; in the data active = inhibition above about 50%
Platelet DG rel: inhibitors of platelet dense granule secretion, primary screen, cell-based, MLPCN, human platelets. human platelet-rich plasma, SFLLRN dense granule ATP release, luminescence. inhibition, %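 (compounds screened at 7.5 µM in platelet-rich plasma)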. 300,000 tested, 0.22% active;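 active = mean replicate score, as percent of positive control, at or above 50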
SENP6 inh: SENP6 protease inhibitors, primary screen, biochemical, luminescence, uHTS; Recombinant SENP6 catalytic domain, aminoluciferin luminescence; inhibition, % at 10 µM; 330,000 tested, 1.8% active; AID 2599, 2010; Sentrin-specific protease 6 (Homo sapiens), Q9GZR1;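 active = inhibition above about 50% at the single tested dose, limit read from the data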;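 also: plate controls were DMSO wells with enzyme for no effect and DMSO wells lacking enzyme for full effect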
SENP8 conf: SENP8 protease inhibitors, retest, confirmation, biochemical, luminescence, single concentration. shares compounds with SENP7 block. Recombinant SENP8, Z-RLRGG-aminoluciferin luminescence, 60 min. inhibition, % at 12.5 µM. 6,200 tested, 40% active;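 active = mean inhibition across replicates above about 50%, limit read from the data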
SENP6 conf: SENP6 protease inhibitors, confirmation, biochemical, luminescence, single concentration | AID 488915, 2010 | 6,200 tested, 58% active | recombinant SENP6, Z-RLRGG-aminoluciferin luminescence | shares compounds with SENP7 block | inhibition, % at 12.5 µM
SENP7 conf: SENP7 protease inhibitors, retest, confirmation, biochemical, luminescence, single concentration. 6,200 tested, 69% active. shares compounds with SENP7 block. inhibition, % at 12.5 µM. AID 488917, 2010. recombinant SENP7, Z-RLRGG-aminoluciferin luminescence, 40 min
Casp3 select: caspase-3 protease inhibitors, confirmation, selectivity assay for SENP inhibitor project, biochemical, single concentration; 6,200 tested, 60% active; shares compounds with SENP7 block; AID 488918, 2010; purified caspase-3, Z-DEVD-aminoluciferin luminescence, 60 min; inhibition, % at 12.5 µM;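 active = mean inhibition above about 50%, limit read from the data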;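 also: plate controls were enzyme with DMSO for no effect and wells without caspase-3 for full effect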
Luc interf: luminescence interference (SENP counter-screen); shares compounds with SENP7 block; Pre-incubated SENP8/Z-RLRGG-aminoluciferin, luciferase luminescence interference; inhibition, % at 12.5 µM; 6,200 tested, 39% active; AID 488919;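 active = mean inhibition above about 50% when retested at one dose, limit read from the data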;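 also: plate controls were DMSO wells with completed reaction for no effect and substrate without enzyme for full effect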
Starred values were filed as active, the others as inactive; . = no result shown. This is a sample that favours compounds with a hit; in the whole collection about 2.6% have one here.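 The calls were made as follows, unless noted: active = mean inhibition above about 50% in the one-dose retest (limit read from the data); inactive = the rest.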

SMILES	SENP1 inh	SENP8 block-1	SENP7 block	SENP8 block-2	Platelet DG rel	SENP6 inh	SENP8 conf	SENP6 conf	SENP7 conf	Casp3 select	Luc interf
CCOC(=O)c1c(C)[nH]c(C(=O)OCC(=O)NCc2ccccc2)c1C	-5	-17	5	3	.	-9	.	.	.	.	.
O=C(Nc1c[nH]c(=O)[nH]c1=O)c1ccccc1Cl	-2	10	7	-8	1	0	.	.	.	.	.
Cc1ccc(O)c(NC(=O)c2noc3c2CCCCC3)c1	0	-4	80*	76*	10	-43	30	24	46	21	41
O=[N+]([O-])c1ccc(/C=N/N=C/c2ccc([N+](=O)[O-])o2)o1	-30	37	.	.	.	.	.	.	.	.	.
Cc1ccc(C)c(OCc2ccc(C(=O)Nc3ccc([N+](=O)[O-])cn3)o2)c1	-1	11	4	-6	.	-8	.	.	.	.	.
COc1ccc(OC)c(S(=O)(=O)NCC(=O)NC2CCCc3ccccc32)c1 (stereo not given)	-3	2	-3	-3	.	-17	.	.	.	.	.
COc1ccccc1NC(=O)NC(=O)N(C(C)C)S(C)(=O)=O	1	8	5	3	1	9	.	.	.	.	.
Fc1ccc2c(Cl)c(-c3nnc(-c4cccs4)o3)sc2c1	1	-332	69*	-10	-3	6	2	8	25	14	3
O=C(O)c1cc([N+](=O)[O-])ccc1NCCCc1ccccc1	-6	7	-1	68*	3	74*	75*	69*	73*	52*	71*
CC(=O)Nc1ccc(Nc2ccc3nonc3c2[N+](=O)[O-])cc1	4	31	-12	-1	1	5	.	.	.	.	.
COC(=O)c1[nH]c2cccc(Cl)c2c1NC(=O)CN1CCN(CCO)CC1	1	-17	101*	1	-10	13	11	10	0	-4	-3
O=c1nc(Nc2ccccc2)oc2ccccc12	0	-4	47	1	-19	16	.	.	.	.	.
Cc1ccc2c(Cl)c(C(=O)N/N=C/c3cccn3C)sc2c1	-26	-5	84*	29	3	39	10	8	-5	11	1
CCS(=O)(=O)c1ccc2oc(Nc3ccccc3Cl)nc2c1	-1	10	92*	91*	57*	95*	74*	92*	99*	94*	26
Cc1cccc(NC(=O)COC(=O)c2cccc3c2C(=O)c2ccccc2C3=O)c1C	-3	26	-2	-8	1	-7	.	.	.	.	.
CC(C)OCCCNc1ncc2c(n1)CC(c1cccs1)CC2=O (stereo not given)	0	13	8	-1	-9	11	.	.	.	.	.
CC(=O)Nn1cc2c(c1-c1ccccc1)c(=O)n(C)c(=O)n2C	2	-8	2	0	-2	-14	.	.	.	.	.
COc1ccc(Cn2c(C3CC3)nc3ccc(NC(=O)C4CC4)cc3c2=O)cc1	-2	-93	67*	38	-3	8	9	3	92*	58*	-4
Cc1nc(CCNC(=O)C2CCC(=O)N(Cc3ccc(Cl)cc3)C2)sc1C (stereo not given)	0	0	8	4	-3	-4	.	.	.	.	.
C#Cc1cccc(NC(=O)c2ccc3c(c2)C(=O)N(Cc2cccnc2)C3=O)c1	0	16	75*	47	4	60*	6	46	88*	54*	56*
COc1cccc(-c2nc(-c3ccc(C(=O)O)cc3)no2)c1	2	-12	97*	95*	50*	99*	99*	100*	103*	99*	86*
COC(=O)c1ccccc1-c1ccc(/C=C2\C(=O)N(c3ccccc3)N=C2c2ccccc2)o1	1	27	13	9	0	53*	11	6	-4	0	0
CC1Cc2ccccc2N1C(=O)c1ccc(Br)o1 (stereo not given)	1	12	.	.	14	.	.	.	.	.	.
c1ccc(-c2nc(-c3ccc(-c4ccon4)s3)no2)cc1	-3	-70	80*	40	1	55*	25	26	20	19	18
CC1C(=O)C(C)C(c2cc(Br)ccc2O)NC1c1cc(Br)ccc1O (stereo not given)	0	16	.	.	.	.	.	.	.	.	.
SMILES	SENP1 inh	SENP8 block-1	SENP7 block	SENP8 block-2	Platelet DG rel	SENP6 inh	SENP8 conf	SENP6 conf	SENP7 conf	Casp3 select	Luc interf
O=C(/C=C/c1cccs1)Nc1sc2c(c1C(=O)O)CCCC2	11	20	8	55*	9	74*	27	66*	81*	58*	71*
N#Cc1c(NC(=O)CSc2ncn[nH]2)sc2c1CCCCC2	1	16	33	68*	6	76*	27	83*	89*	23	48
Nc1cc(C2CCCC2)nn1-c1ccccc1	-4	5	41	32	43	62*	38	39	77*	81*	55*
C=CCOc1c(Br)cc(/C=N/Nc2ccc(C(=O)O)cc2)cc1OCC	-18	-312	55*	77*	-17	85*	88*	87*	94*	29	56*
CCCCN1C(=O)C(CC(=O)NC2CCCCC2)CC(C(=O)N(C)C)=C1C (stereo not given)	0	1	.	.	.	.	.	.	.	.	.
Cc1cnc(NC(=O)c2cccs2)s1	-2	-9	57*	50	4	69*	62*	60*	86*	84*	34
Cc1nccn1C(c1ccccc1)c1ccccc1	2	20	11	-3	-13	0	.	.	.	.	.

Screens: PubChem, several laboratories
